Bioassay records from PubChem.
ABCB6 inh 2 = blocks the human ABCB6 transporter; AID 602162; 360,000 compounds, 0.19% hits; K562-ABCB6 porphyrin accumulation, flow cytometry, 1 h; stronger effect = lower value; Q9NP58; fluorescence ratio to DMSO, % at 10 µM;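 active = fluorescence ratio to DMSO below 75%, the collection mean minus 3 SD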;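 also: signal is porphyrin accumulated inside mitochondria; lower ratio means ABCB6 inhibition with less porphyrin fluorescence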
STAT3 activator = STAT3 signaling activation; U3A cells, IL-6 STAT3-luciferase reporter, luminescence; 100% = signal with IL-6 EC80 alone; activation (% of control), % at 5.6 µM; 190,000 compounds, 0.91% hits; AID 871;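 active = activation above the screen-wide mean of compound activation plus 3 SD, cut at about 130% in these data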
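system = STAT3-luciferase reporter U3A cells | reagent = IL-6 stimulus at 33 ng/mL final | timing = 1 h compound pre-exposure, 6 h IL-6 stimulation, 37 °C | measured by = luminescence | evaluation = % activation versus median of IL-6-stimulated wells | control set = IL-6-only wells as 100% reference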
AHR act = activators of human aryl hydrocarbon receptor; AHR-responsive luciferase reporter cells, luminescence; activation, % at 5 µM; 320,000 compounds, 2.5% hits; AID 2796; in the data active = activation above about 47%
Target sequence (P35869 whole entry, looked up): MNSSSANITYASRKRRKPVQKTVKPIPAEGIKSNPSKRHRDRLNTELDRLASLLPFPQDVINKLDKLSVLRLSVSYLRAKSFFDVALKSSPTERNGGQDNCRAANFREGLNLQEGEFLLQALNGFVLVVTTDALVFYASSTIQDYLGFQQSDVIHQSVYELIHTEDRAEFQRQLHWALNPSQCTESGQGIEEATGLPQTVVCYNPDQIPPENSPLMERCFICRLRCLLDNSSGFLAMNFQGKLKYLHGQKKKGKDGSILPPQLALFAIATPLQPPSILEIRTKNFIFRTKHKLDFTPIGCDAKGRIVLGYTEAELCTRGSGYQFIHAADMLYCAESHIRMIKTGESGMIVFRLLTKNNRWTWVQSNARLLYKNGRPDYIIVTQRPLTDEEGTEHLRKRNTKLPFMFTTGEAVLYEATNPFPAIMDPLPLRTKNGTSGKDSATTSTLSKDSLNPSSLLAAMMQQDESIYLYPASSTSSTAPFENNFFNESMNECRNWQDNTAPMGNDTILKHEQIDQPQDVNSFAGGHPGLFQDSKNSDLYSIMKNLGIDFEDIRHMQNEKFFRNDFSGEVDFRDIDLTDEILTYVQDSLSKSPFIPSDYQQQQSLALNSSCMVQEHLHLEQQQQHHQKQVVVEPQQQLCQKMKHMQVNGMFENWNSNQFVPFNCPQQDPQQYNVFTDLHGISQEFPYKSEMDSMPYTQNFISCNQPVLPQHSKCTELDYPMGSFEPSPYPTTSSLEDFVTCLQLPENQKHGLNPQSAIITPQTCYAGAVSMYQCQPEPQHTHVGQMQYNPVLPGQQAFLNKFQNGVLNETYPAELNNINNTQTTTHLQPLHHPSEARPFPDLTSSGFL
FXN GAA850 act = activators of GAA850 frataxin (FXN) promoter. HEK293 lucGAA850 FXN promoter luciferase reporter, 24 h; percent of 10 µM SAHA response. activation, % at 6 µM. 360,000 compounds, 0.56% hits. AID 540364;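 active = activation above the average of all compounds screened plus 3 SD, cutoff fixed separately per campaign, cut at about 7.5% in these data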
GAA30 FXN cntr = activates GAA30 frataxin promoter, counter-screen for GAA850 activators | shares compounds with FXN GAA850 act | HEK293 lucGAA30 FXN promoter luciferase, 24 h; DMSO = 0%, 5 µM ipriflavone = 100% | activation, % at 6 µM | 1,900 compounds, 66% hits;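 active = mean activation above the mean of solvent-only control wells plus 3 SD, cut at about 22% in these data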;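 also: counterscreen of GAA850 promoter hits where activity marks nonselective or luminescence artifacts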
FXN GAA850 conf = GAA850 FXN promoter activation confirmation; HEK293 lucGAA850 FXN promoter luciferase reporter, 24 h; 100% = activation by SAHA; 1,900 compounds, 86% hits; shares compounds with FXN GAA850 act; activation, % at 6 µM;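 active = mean activation above a set limit taken from the primary screen, cut at about 8% in these data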
Each line names hits and unclear results; the compound was inactive in the other large screens (follow-up assays come after a bar, where shown). Rows were chosen to be rich in hits. Some 3.3% of all compounds tested hit in one or more screens of this group.

CC[C@]1(C(=O)OC)[C@H]2C(=O)N(Cc3ccccc3)C(=O)[C@H]2[C@H]2CN=C(SCc3ccc(C)cc3)N21	FXN GAA850 act 13 (no result: STAT3 activator, AHR act) | GAA30 FXN cntr 34 | FXN GAA850 conf 14
CC/C(=C\C1CCCCC1)C(NP(=O)(c1ccccc1)c1ccccc1)c1ccccc1 (stereo not drawn)	FXN GAA850 act 13 | GAA30 FXN cntr 30 | FXN GAA850 conf 19
O=C(Nc1nc2ccccc2[nH]1)C1CCCC1	FXN GAA850 act 10 | GAA30 FXN cntr 86 | FXN GAA850 conf 26
c1ccc(-c2nc(-n3nc4ccccc4n3)nc3ccccc23)cc1	none
O=C(COC(=O)COc1ccccc1)Nc1ccc(S(=O)(=O)N2CCOCC2)cc1	none
O=C(Nc1ccccc1N1CCCC1)C1=COCCO1	none (no result: STAT3 activator)
COc1ccc(-c2cc(-c3ccccc3O)[nH]n2)cc1	none
O=C(O)COc1ccc(NC(=O)c2ccc3c(c2)C(=O)N(CC2CCCO2)C3=O)cc1 (stereo not drawn)	none (no result: STAT3 activator, AHR act)
CCc1cccc2c(C(=O)CCl)c[nH]c12	FXN GAA850 act 8.2 | GAA30 FXN cntr 31 | FXN GAA850 conf 21
CC(Oc1cc2oc(=O)cc(-c3ccccc3)c2cc1Cl)C(=O)NCC1CCC(C(=O)O)CC1 (stereo not drawn)	FXN GAA850 act 11 (no result: STAT3 activator) | GAA30 FXN cntr inactive | FXN GAA850 conf 8.8
Cc1ccc(C)c(-n2cc(CNCCCn3cccn3)c(-c3ccccc3)n2)c1	FXN GAA850 act 11 | GAA30 FXN cntr inactive | FXN GAA850 conf inactive
COc1ccc2oc(=O)c(-c3csc(Nc4ccc(O)cc4)n3)cc2c1	FXN GAA850 act 19 | GAA30 FXN cntr 79 | FXN GAA850 conf 24
O=S(=O)(NC(CO)Cc1ccccc1)c1cc(Cl)ccc1F (stereo not drawn)	none (no result: STAT3 activator, AHR act)
C[C@@H]1CN([C@H](C)CO)S(=O)(=O)c2ccc(Br)cc2O[C@@H]1CN(C)Cc1ccc(-c2ccccc2)cc1	FXN GAA850 act 14 (no result: STAT3 activator, AHR act) | GAA30 FXN cntr 24 | FXN GAA850 conf 11
Cc1ccc(OCc2cc(C(=O)N(C)Cc3cnn(-c4ccccc4C)c3)no2)cn1	none (no result: STAT3 activator)
Cc1cc(NC(=O)CSc2nc(C(C)C)nc3sc(C)c(C)c23)no1	FXN GAA850 act 7.9 | GAA30 FXN cntr inactive | FXN GAA850 conf 13
CC1CN(c2ccc(Oc3ccccc3)cc2)c2nc3c(c(=O)n(CC(N)=O)c(=O)n3C)n2C1 (stereo not drawn)	FXN GAA850 act 18 (no result: STAT3 activator) | GAA30 FXN cntr inactive | FXN GAA850 conf inactive
N/C(=N\OC(=O)c1cccs1)c1cccc(Br)c1	FXN GAA850 act 8.0 | GAA30 FXN cntr 57 | FXN GAA850 conf inactive
COC(=O)[C@@]1(C)[C@H]2C(=O)N(Cc3ccccc3)C(=O)[C@H]2[C@H]2CN=C(SCc3ccccc3)N21	FXN GAA850 act 16 (no result: STAT3 activator, AHR act) | GAA30 FXN cntr 33 | FXN GAA850 conf 16
CC[C@]1(C(=O)OC)[C@H]2C(=O)N(Cc3ccccc3)C(=O)[C@H]2[C@H]2CN=C(SCC3CC3)N21	FXN GAA850 act 17 (no result: STAT3 activator, AHR act) | GAA30 FXN cntr 30 | FXN GAA850 conf 18
COCCCN(C(=S)NC(=O)C12CC3CC(CC(C3)C1)C2)c1c(N)n(Cc2ccccc2)c(=O)[nH]c1=O	FXN GAA850 act 8.4 | GAA30 FXN cntr inactive | FXN GAA850 conf 8.2
CC[C@]1(C(=O)OC)[C@H]2C(=O)N(Cc3ccccc3)C(=O)[C@H]2[C@H]2CN=C(SCc3ccc(C(=O)OC)cc3)N21	FXN GAA850 act 9.5 (no result: STAT3 activator, AHR act) | GAA30 FXN cntr inactive | FXN GAA850 conf 11
Cc1ccc(C(C(=O)NC2CCCC2)N2CCc3ccccc32)cc1 (stereo not drawn)	none
COCCNc1c(-c2ccc(OC)cc2)nc2ccc(Cl)cn12	none
Cc1ccc(-c2nnc3c4ccccc4c(C)nn23)cc1S(=O)(=O)N1CCN(CCO)CC1	FXN GAA850 act 7.6 | GAA30 FXN cntr 32 | FXN GAA850 conf 17
Cc1cccc(NC(=O)COC(=O)CN2CCCCCC2=O)c1C	none (no result: STAT3 activator)
COc1ccc(C(=O)CNc2ccccc2Br)cc1	none (no result: STAT3 activator)
Cc1c(C(=O)NCc2cccs2)oc2ccc(Br)cc12	none
CCN(CC)c1ccc(S(=O)(=O)N2CCCCC2)cc1NC(=O)CN1C(=O)NC2(CCCC2)C1=O	FXN GAA850 act 9.0 (no result: STAT3 activator) | GAA30 FXN cntr inactive | FXN GAA850 conf 10
COc1ccc(C(=O)Nc2ccc(C)cc2C(=O)c2ccccc2)cc1	none
O=C(O)CCCNS(=O)(=O)/C=C/c1ccccc1	none
C=CCc1c(C)nc(C)nc1N/N=C/c1ccccc1O	none
CC(=O)Nc1ccc2ccccc2c1	none
Clc1ccc(/C=N/Nc2ncnc3nc[nH]c23)cc1	AHR act 66, FXN GAA850 act 9.8 (no result: STAT3 activator) | GAA30 FXN cntr 110 | FXN GAA850 conf 50
O=c1sc(N2CCN(c3ccccc3F)CC2)nc2ccsc12	FXN GAA850 act 7.9 | GAA30 FXN cntr 106 | FXN GAA850 conf 40
O=C1Cc2c([nH]c3ccc(Br)cc23)-c2ccccc2N1	FXN GAA850 act 68 (no result: STAT3 activator, AHR act) | GAA30 FXN cntr 167 | FXN GAA850 conf 201
CCN(C(=O)CSc1nnc(SC)s1)c1c(N)n(Cc2ccccc2)c(=O)[nH]c1=O	none (no result: STAT3 activator)
O=c1[nH]cccc1-c1nc2ccccc2[nH]1	none (no result: STAT3 activator)
CCOC(=O)C1(Cc2ccc(Cl)cc2)CCN(C(=O)C2CCCO2)CC1 (stereo not drawn)	none
COc1ccc(NC(=O)C2CCCN2S(=O)(=O)c2ccc3c(c2)CCC(=O)N3)cc1Cl (stereo not drawn)	FXN GAA850 act 9.1 | GAA30 FXN cntr inactive | FXN GAA850 conf 12
O=C(NCCN1CCOCC1)NC1(C(F)(F)F)Oc2ccc(Cl)cc2O1 (stereo not drawn)	FXN GAA850 act 15 | GAA30 FXN cntr 36 | FXN GAA850 conf 20
N#Cc1ccc(/C=C(\C(=O)C(=O)O)c2ccc3ccccc3n2)cc1	FXN GAA850 act 8.3 (no result: STAT3 activator) | GAA30 FXN cntr 132 | FXN GAA850 conf 43
COc1ccc(C2(O)C(=O)Nc3ccc(C)cc32)cc1OC (stereo not drawn)	none (no result: STAT3 activator)
C/C(=N\NC(=O)c1c[nH]c2ccccc12)c1ccccn1	none
O=C(Nc1ccc(Cl)cc1C(F)(F)F)c1ccc(Cl)cc1	none
COc1ccc2c(=O)c3c(=O)n(-c4ccccc4)c(-c4ccc(C)cc4)nc3oc2c1	none (no result: STAT3 activator)
COc1ccccc1-c1ccc2c(c1)C(C)(Cc1ccc(Cl)c(Cl)c1)C(=O)N2 (stereo not drawn)	FXN GAA850 act 17 (no result: STAT3 activator, AHR act) | GAA30 FXN cntr 29 | FXN GAA850 conf 11
Cc1cc(OCC(=O)NCc2cccnc2)c2c(C)c(C)c(=O)oc2c1	none (no result: STAT3 activator)
OCC[C@@H]1C[C@H](O)[C@@H](O)[C@]2(CCc3ccccc3O2)O1	none (no result: STAT3 activator)
CCc1ccccc1NC(=O)C1CCN(C(=O)N2CCOc3ccccc32)CC1	none (no result: STAT3 activator)
CCC(C)N(CCNC(=O)c1ccc2c(c1)NC(=O)c1ccccc1S2)C1CCCCC1 (stereo not drawn)	FXN GAA850 act 11 (no result: STAT3 activator) | GAA30 FXN cntr inactive | FXN GAA850 conf 11
Cc1ccc(Nc2nc(N)c([N+](=O)[O-])c(NCc3ccco3)n2)cc1	FXN GAA850 act 8.9 | GAA30 FXN cntr 67 | FXN GAA850 conf 34
COc1cc(/C=N/Nc2ccccn2)ccc1OCC(C)C	AHR act 71, FXN GAA850 act 7.8 | GAA30 FXN cntr 87 | FXN GAA850 conf 38
